Sampled rows, rich in hits. Any-hit rate of the full collection: about 1.6%.
Neddylation inh = inhibitors of cullin neddylation, primary screen, biochemical, TR-FRET, uHTS, NAE and Ubc12 | NEDD8-conjugating enzyme Ubc12 (Homo sapiens) + NEDD8-activating enzyme E1 regulatory … | hit rate 0.58% among 360,000 | inhibition, % at 25 µM; in the data active means inhibition above about 36%
Target sequence (P61081 whole entry, looked up): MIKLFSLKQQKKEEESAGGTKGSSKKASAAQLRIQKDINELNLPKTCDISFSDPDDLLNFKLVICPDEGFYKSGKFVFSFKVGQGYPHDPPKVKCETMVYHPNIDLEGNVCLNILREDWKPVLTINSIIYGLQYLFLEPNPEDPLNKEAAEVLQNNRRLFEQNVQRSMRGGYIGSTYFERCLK
Target sequence (Q13564 whole entry, looked up): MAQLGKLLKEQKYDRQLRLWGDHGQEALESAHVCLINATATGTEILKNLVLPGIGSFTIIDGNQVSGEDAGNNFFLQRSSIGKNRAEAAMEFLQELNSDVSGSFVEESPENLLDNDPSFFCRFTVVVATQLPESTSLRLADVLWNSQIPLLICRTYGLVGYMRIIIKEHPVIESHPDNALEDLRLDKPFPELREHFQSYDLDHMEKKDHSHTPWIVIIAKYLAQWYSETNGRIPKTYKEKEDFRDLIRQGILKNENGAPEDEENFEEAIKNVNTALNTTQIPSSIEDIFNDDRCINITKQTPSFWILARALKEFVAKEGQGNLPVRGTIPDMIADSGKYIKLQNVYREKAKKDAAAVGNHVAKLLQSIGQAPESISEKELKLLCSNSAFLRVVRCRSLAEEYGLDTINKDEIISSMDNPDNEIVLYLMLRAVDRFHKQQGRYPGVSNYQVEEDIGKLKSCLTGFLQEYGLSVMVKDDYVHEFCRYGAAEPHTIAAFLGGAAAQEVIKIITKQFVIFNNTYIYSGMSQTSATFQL
ARFGAP1 inhibitor = inhibitors of rat ARFGAP1 GAP activity, primary screen, biochemical, fluorescence polarization, GDP tracer; ADP-ribosylation factor GTPase-activating protein 1 (Rattus norvegicus), Q62848; Arfgap1-stimulated ARF1 GTP hydrolysis, GDP FP detection; inhibition, % at 16.5 µM; hit rate 0.26% among 360,000;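 active means inhibition above a per-plate limit, mean inhibition of low control wells plus 3 SD, cut at about 25% in these data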
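Material: truncated rat Arfgap1 GAP domain; Incubation: compound-enzyme preincubation 20 min, reaction 120 min, detection 60 min, 25 °C; Read-out: percent inhibition of Arfgap1-stimulated GTP hydrolysis; Technique: FP, GDP Alexa 633 tracer displaced from anti-GDP antibody, 620/688 nm; Controls: No-Arfgap1 wells (100%) versus DMSO full-reaction wells (0%); Replication: single well per compound.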
ASAP1 inh = inhibitors of human ASAP1 ArfGAP activity, primary screen, biochemical, fluorescence polarization | Arf-GAP with SH3 domain, ANK repeat and PH domain-containing protein 1 (Homo sapiens), … | ASAP1-stimulated ARF1 GTP hydrolysis, GDP FP detection | inhibition, % at 16.5 µM | hit rate 0.19% among 360,000 | AID 624377, 2012; in the data active means inhibition above about 25%
H9c2 protect = cardioprotection against H2O2-induced cell death, primary screen, uHTS, H9c2 cells, ATPLite luminescence | protection from H2O2 cell death, % at 20 µM | H9c2 cardiomyocytes, H2O2 injury protection, 2 h | hit rate 0.63% among 360,000;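 active means compounds giving at least 50% protection of heart cells from peroxide-induced death in the single-dose screen, raw or plate-pattern-corrected value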
Numbers stand for hits; 0 = inactive; - = not tested or not shown.

SMILES	Neddylation inh	ARFGAP1 inhibitor	ASAP1 inh	H9c2 protect
Nc1ccn([C@@H]2O[C@H](C(=O)N[C@H](Cc3ccccc3)C(=O)Nc3ccc4scnc4c3)[C@@H](O)[C@H]2O)c(=O)n1	-	0	0	-
COc1ccc(C(=O)Cn2c3ccccc3n3nc(CCC(=O)O)c(=O)nc23)cc1OC	44	0	0	0
O=C(Cn1cnc2ccccc21)OCC(=O)N1CCCc2ccccc21	0	0	0	0
Cc1ccn2c(NC3CCCC3)c(-c3ccncc3)nc2c1	-	0	0	0
CCc1nc2ccc(C(=O)NCc3ccc(OC)cc3)cn2c1N(CCC(C)C)CCN(C)C	0	0	0	0
CCNC(=O)N1CCN(c2ccc(N3CCN(C(=O)NCC)[C@@H](C)C3)c(C)c2)[C@@H](C)C1	-	0	0	-
O=C(Nc1ccccc1)c1ccc(-c2ccccc2)s1	0	0	0	0
CCC(CC)NC(=O)COc1ccc(OC)cc1C=O	42.2	0	0	0
Oc1ccc2ccccc2c1C=Nc1ccccc1Br	0	0	0	0
COc1ccc(NC(=O)CCc2nc3ccccc3c(=O)[nH]2)cc1S(=O)(=O)N1CCCCC1	0	0	0	92.6
CCC(=O)OCCNc1cc(SCCC(=O)OC)c2nonc2c1[N+](=O)[O-]	0	0	0	54
O=C(C=Cc1ccc(OCc2ccccc2)cc1)c1c(F)cccc1F	-	0	0	-
Cc1cccc(NC(=O)c2cc(-c3cc(C)ccc3O)n[nH]2)c1	0	0	0	0
CC12CCC3C(CCC4CC(O)CCC43C)C1CC(O)C2 (stereo not drawn)	0	0	0	49.8
O=c1[nH]c2cc3c(cc2cc1CN(Cc1nnnn1CC1CCCO1)C1CCCC1)OCO3 (stereo not drawn)	-	0	0	0
CC(C)(C)c1ccc(OCC(=O)Nc2ccc3c4c(cccc24)C(=O)NC3=O)cc1	-	0	0	60
COc1ccc(O)c(C(=O)c2cnc3nc4ccccc4n3c2)c1	0	0	0	61
Cc1cc(C(=O)N/N=C/c2cc(Br)cc(Br)c2OC(=O)c2cccc(F)c2)n[nH]1	0	0	0	82.7
O=C(Nc1ccc2c(c1)nc1n2CCN(Cc2ccccc2)C1)c1cccs1	0	0	0	0
N#Cc1ccc(S(=O)(=O)N2CCCc3nc(-c4ccc(F)cc4)ccc32)cc1	-	0	0	-
CC(C)CSc1nnc(N)s1	0	0	0	0
COCCCN(Cc1ccco1)C(=O)Cn1ncc2c([nH]c3ccccc32)c1=O	0	0	0	60
CC(=O)N1CCOCC1c1cc(C(=O)Nc2ccccc2)no1 (stereo not drawn)	0	0	0	0
COc1cc(NC(=O)c2ccccc2)ccc1NC(=O)Cc1ccccc1	0	0	0	0
COc1ccc(-c2oc(=O)c3cc(OC)c(OC)cc3c2C#CCCO)cc1	-	0	0	66
SMILES	Neddylation inh	ARFGAP1 inhibitor	ASAP1 inh	H9c2 protect
CN(C)c1cccc(CNC(=O)c2ccc3sc([C@@H]4O[C@H](CO)[C@H](O)[C@H](O)[C@H]4O)nc3c2)c1	0	0	0	0
CCCn1cnnc1CNC(=O)[C@@H](Cc1ccccc1)NC(=O)[C@H]1O[C@@H](n2ccc(=O)[nH]c2=O)[C@H](O)[C@@H]1O	-	0	0	-
O=C(CCS(=O)(=O)c1ccc(F)cc1)Nc1nc(-c2ccccn2)cs1	0	0	0	0
Fc1ccc2[nH]c3c(N4CCc5ccccc5C4)ncnc3c2c1	45	0	0	0
Cc1ccc2cccc(N=Cc3c(C)[nH]n(-c4ccccc4)c3=O)c2n1	0	0	0	63.0
NC(=O)c1ccc(Nc2nnc(-c3ccc(O)cc3)c3ccccc23)cc1	-	0	0	59
O=C(c1ccc2c(c1)C(=O)NC2=O)c1ccc2c(c1)C(=O)NC2=O	-	0	0	-
CN(C(=O)CCc1nc2ccccc2c(=O)[nH]1)C1CCS(=O)(=O)C1 (stereo not drawn)	0	0	0	75.8
COc1ccc2[nH]c(=O)c(CN(CC3CCCO3)S(=O)(=O)c3ccccc3F)cc2c1 (stereo not drawn)	0	0	0	53
CCCNC(=O)c1c(N)n(-c2ccc3c(c2)OCO3)c2nc3ccccc3nc12	0	0	0	0
O=C(NC1CCCCC1)c1nn2c(C(F)(F)F)cc(-c3ccco3)nc2c1Br	0	0	0	0
CCCCOCCCNC(=O)C[C@H]1C[C@@]2(C(=O)OC)C(=C[C@H](C(C)(C)C)O[C@@H]2C)N(Cc2ccccc2)C1=O	-	0	0	-
CC(=O)Nc1ccc(S(=O)(=O)N(Cc2cccnc2)Cc2cc3ccccc3[nH]c2=O)cc1	0	0	0	64
O=c1c(O)c(-c2ccc(O)c(O)c2)oc2cc(O)cc(O)c12	0	0	0	95
COc1ccc2cc(CN(CCc3ccccc3)Cc3nnnn3CC3CCCO3)c(=O)[nH]c2c1 (stereo not drawn)	0	0	0	0
CCCNC(=O)c1cc2nc(-c3ccccc3)cc(C(F)(F)F)n2n1	44.8	0	0	0
COc1ccccc1N1CCN(Cc2ccc(O)c3ncccc23)CC1	0	0	0	0
COc1ccc(-c2nc3ccccc3n(CC(C)C)c2=O)cc1	0	0	0	-
O=C(Nc1cccc(Cl)c1)c1nc[nH]c1C(=O)NCCCCNC(=O)c1[nH]cnc1C(=O)Nc1cccc(Cl)c1	0	0	0	74
O=C(CCc1nc2ccccc2c(=O)[nH]1)Nc1ccc(N2CCCCC2)cc1	0	0	0	50.0
COc1cc(NC(=O)c2cc3ccccc3cc2OC)ccc1NC(=O)c1cccs1	-	0	0	63
O=[N+]([O-])c1ccc(Nc2nc(N/N=C/c3cccc(F)c3)nc(N3CCCC3)n2)cc1	0	0	0	83.5
CC(C)(O)[C@H]1Cc2cc3ccc(=O)oc3cc2O1	-	0	0	0
CCc1ccc2[nH]c(=O)c(C3C(C#N)=C(N)Oc4c3ccc3cccnc43)cc2c1 (stereo not drawn)	0	0	0	64
COc1cccc(NC(=O)NC2(C(F)(F)F)Oc3ccccc3O2)c1	0	0	0	75
Cc1ccc(-c2nn(-c3ccccc3)cc2/C=C(\C#N)c2cccc(C#N)c2)o1	37.2	-	-	0
COc1ccc2[nH]c(=O)c(CN(Cc3ccco3)Cc3nnnn3Cc3ccccc3)cc2c1	0	0	0	66
CN(CC1CCCO1)S(=O)(=O)c1ccc(C(=O)Nc2nc(-c3ccccn3)cs2)cc1 (stereo not drawn)	0	-	-	90.1
COc1cccc(NC(=O)Nc2cccc(C(=O)O)c2)c1	0	0	0	0

Screens as filed in PubChem.
